Compound activity (PubChem BioAssay)
Most compounds without a hit are left out; they make up all but 1.1% or so of the library.
CAL PDZ FP-1 – blocks peptide binding to human CAL PDZ domain | Q9HD26 | purified CAL PDZ, TMR-peptide fluorescence polarization, 1 h | inhibition, % at 20 µM | actives 0.02% (n = 330,000);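 active = highest replicate inhibition of at least 40%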;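 note: plate controls were DMSO neutral control wells for no effect and unlabeled competitor peptide control wells for full effect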
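Test system: tagged CAL PDZ domain / Buffer or medium: sodium phosphate/NaCl buffer pH 7.4 with TCEP, IgG, Thesit / Reagent: TMR-labelled reporter peptide T*-PRC34 bound in PDZ groove / Compound dosing: single point, 20 µM / Schedule: 1 h incubation at room temperature before polarization reading / Technique: fluorescence polarization (mP) / Benchmarks: unlabelled peptide, DMSO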
PglD DTNB – blocks C. jejuni PglD acetyltransferase activity; purified PglD enzyme, DTNB colorimetric CoA detection; inhibition, % at 12.5 µM; actives 0.098% (n = 360,000); AID 602405; in the data active = inhibition above about 16%, passing the limit was not always enough
CAL PDZ FP-2 – blocks peptide binding to the human CAL PDZ domain. Q9HD26. purified CAL PDZ, TMR-peptide fluorescence polarization, 1 h. inhibition, % at 24.9 µM. actives 0.92% (n = 300,000). AID 602252;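 active = mean inhibition of at least 30% with at least half of replicates also reaching 30%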;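 note: 0% = DMSO neutral control and 100% = excess unlabeled competitor peptide PRC23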
miR122 inh – miR-122 inhibition in Huh7 cells; activation (reporter increase), % at 12.5 µM; actives 0.3% (n = 340,000); Huh7 miR-122 Renilla luciferase sensor, 48 h; neutral wells = 0, positive control = 100;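 active = mean replicate activation score at least 90 and every replicate individually at or above 90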;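 note: higher luciferase means less miR-122 activity so hits act as miR-122 inhibitors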
Cneo AK release – Cryptococcus neoformans lysis via adenylate kinase release. AID 651654. C. neoformans lysis, adenylate kinase release luminescence, 4 h; normalised: neutral wells 0, clomiphene wells 100. actives 0.2% (n = 360,000). lysis activity, % at 15 µM;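 active = mean lysis activity across replicates of at least 80%, whatever share of replicates individually reach that level; inactive = mean lysis activity below 80%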
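Material – log-phase Cryptococcus neoformans yeast cells · Input – 5 × 10^6 yeast cells/mL · Medium – fresh YPD growth medium · Doses – single compound concentration per well · Timing – static 4 h at 37 °C with compound, 1 h detection · Detection – adenylate kinase release luminescence · Read-out – signal increase indicating cell lysis · Control set – Clomiphene as positive lysis control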
* marks the source's active call; other numbers are inactive results; [ ] = dose if it differs, or a comment.

Screening CC12CCC(=O)N1C(C(=O)N1CCN(c3cccc(Cl)c3)CC1)CS2 (stereo unspecified) returned CAL PDZ FP-1 0, PglD DTNB -1, CAL PDZ FP-2 80*, miR122 inh 0 and Cneo AK release -2.
For Cn1c(CO)cnc1SCc1ccc(Cl)cc1 the results were CAL PDZ FP-1 -1, PglD DTNB 26*, CAL PDZ FP-2 -7, miR122 inh 0 and Cneo AK release 0.
Screening CC(C1CC1)N(Cc1ccccc1)C(=O)NC(=O)c1ccccc1 (stereo unspecified) returned CAL PDZ FP-1 -1 and CAL PDZ FP-2 -2.
Cc1ccc(-c2cc(C(=O)NCc3ccccn3)c3ccccc3n2)cc1 was read as CAL PDZ FP-1 0, PglD DTNB 0, CAL PDZ FP-2 3 and Cneo AK release 2.
CCC(=O)N1C[C@@H](C)[C@@H](OC)CN(C)C(=O)c2cc(NC(=O)C3CCOCC3)ccc2OC[C@@H]1C was read as PglD DTNB 2 and Cneo AK release -4.
CCC(=O)N1[C@H](C(=O)Nc2ccccc2)[C@@H](CO)[C@@H]2Cn3c(ccc(-c4ccncc4)c3=O)[C@@H]21 was read as PglD DTNB 3, miR122 inh 8[16.7 µM] and Cneo AK release 99*.
For C[C@@H]1CN([C@H](C)CO)C(=O)c2cccc(NC(=O)Nc3ccc(F)cc3)c2O[C@@H]1CN(C)C(=O)Nc1ccc(F)cc1 the results were PglD DTNB 17, miR122 inh 1[16.7 µM] and Cneo AK release -3.
Screening COc1cc(C)c(S(=O)(=O)Nc2ccccc2F)cc1C returned CAL PDZ FP-1 0, PglD DTNB 12, CAL PDZ FP-2 -1, miR122 inh 123* and Cneo AK release 1.
O=C(CCC(=O)N1CCN(S(=O)(=O)c2ccccc2)CC1)c1ccc(Br)cc1 was read as CAL PDZ FP-1 0, PglD DTNB 3, miR122 inh 0 and Cneo AK release 0.
COc1cccc(-c2cn(CC[C@@H]3CC[C@H](NC(C)=O)[C@@H](CO)O3)nn2)c1 was read as PglD DTNB 1 and Cneo AK release 94*.
Screening CCOc1ccc(NC(=O)CCNC(=O)c2ccco2)cc1 returned CAL PDZ FP-1 1, PglD DTNB -2, CAL PDZ FP-2 57* and Cneo AK release 0.
Screening CCN1/C(=C/C(C)=O)Sc2ccc(OC)cc21 returned CAL PDZ FP-1 -1, PglD DTNB 4, CAL PDZ FP-2 48*, miR122 inh -6 and Cneo AK release 1.
For CC(C)NC(=O)Nc1cccc2c1O[C@H](CN(C)Cc1ccccc1)[C@@H](C)CN([C@H](C)CO)C2=O the results were PglD DTNB -2, miR122 inh 28[16.7 µM] and Cneo AK release -8.
Screening O=C(Cn1cccc1C(=O)c1ccccc1)NCc1ccccc1Cl returned CAL PDZ FP-1 0, PglD DTNB -6, CAL PDZ FP-2 active, miR122 inh 4 and Cneo AK release 1.
For Cc1noc(C)c1C(=O)OCC(=O)NCCc1ccc(S(N)(=O)=O)cc1 the results were CAL PDZ FP-1 0, PglD DTNB 0, CAL PDZ FP-2 -5, miR122 inh 0 and Cneo AK release 0.
`CC(C)C(=O)Nc1cc(S(=O)(=O)Nc2ccc(Cl)cc2)ccc1Cl` gave CAL PDZ FP-1 -1 and CAL PDZ FP-2 1.
For COc1ccc(Cl)cc1CNC[C@H]1O[C@@H](n2cnc3c(=O)[nH]c(N)nc32)[C@H](O)[C@@H]1O the results were PglD DTNB 0, miR122 inh -4 and Cneo AK release -2.
Screening C[C@]12c3[nH]c4cc(-c5ccco5)ccc4c3CCN1C(=O)[C@@H](CC(=O)NCCN1CCOCC1)C[C@@H]2C(=O)N1CCCCC1 returned CAL PDZ FP-1 -1, PglD DTNB 3, CAL PDZ FP-2 48*, miR122 inh 0 and Cneo AK release -3.
Screening O=S(=O)(Nc1ccc2cn[nH]c2c1)c1ccc(Cl)cc1 returned CAL PDZ FP-1 -3, PglD DTNB 1, CAL PDZ FP-2 0, miR122 inh 7 and Cneo AK release 3.
